In ChEMBL document CHEMBL1143769, “Ezetimibe analogs with a reorganized azetidinone ring: Design, synthesis, and evaluation of cholesterol absorption inhibitions” (2007):

Columns and labels:
[1] = test system: Rattus norvegicus; experiment: Decrease in total cholesterol levels in high-cholesterol diet fed Wistar rat at 4 mg/kg/day; type: functional; design: scale not given: the % may be the effect or the level left
Outline: (§1)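 Rats fed a high-cholesterol, high-fat diet; drug suspended in 0.5% sodium carboxymethyl cellulose (40 mg/100 ml) and given intragastrically at 4 mg/kg/day. After a 16 h fast, tail blood was collected and serum total cholesterol and LDL-cholesterol measured. 8–18 rats per group; percent change calculated against high-cholesterol-diet animals.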

[2] = test system: Rattus norvegicus; experiment: Decrease in LDL-cholesterol levels in high-cholesterol diet fed Wistar rat at 4 mg/kg/day; type: functional; design: scale not given: the % may be the effect or the level left; outline: as §1

| Structure (SMILES) | Activity [1] | Activity [2] |
| --- | --- | --- |
| O=C1[C@H](c2ccc(F)cc2)[C@@H](c2ccc(O)cc2)N1CC[C@@H](O)c1ccc(F)cc1 | -17% | -5% |
| O=C1[C@H](CC[C@H](O)c2ccc(F)cc2)[C@@H](c2ccc(O)cc2)N1c1ccc(F)cc1 [EZETIMIBE] | -51% | -47% |
| O=C1[C@@H](c2ccc(F)cc2)[C@H](c2ccc(O)cc2)N1CC[C@H](O)c1ccc(F)cc1 | -25% | -29% |
| O=C1[C@@H](c2ccc(F)cc2)[C@H](c2ccc(O)cc2)N1CC[C@@H](O)c1ccc(F)cc1 | -18% | -35% |
| O=C1[C@H](c2ccc(F)cc2)[C@@H](c2ccc(O)cc2)N1CC[C@H](O)c1ccc(F)cc1 | -26% | -22% |
